# Compound activity deposited in PubChem BioAssay by several laboratories.
# This is a sample that favours compounds with a hit; in the whole collection about 1.8% have one here.
# SIAE inh – inhibitors of human sialic acid acetylesterase SIAE; Q9HAT2; SIAE FP-Rh probe binding, fluorescence polarization; inhibition, % at 9.66 µM; hit rate 0.69% among 370,000; AID 1053197;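 active = inhibition above a cutoff: mean of compounds within the control limits plus 3 SD of those, cut at about 17% in these data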;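 also: 0% = plate median of compound wells and 100% = probe without SIAE protein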
# Target sequence (Q9HAT2 whole entry, looked up): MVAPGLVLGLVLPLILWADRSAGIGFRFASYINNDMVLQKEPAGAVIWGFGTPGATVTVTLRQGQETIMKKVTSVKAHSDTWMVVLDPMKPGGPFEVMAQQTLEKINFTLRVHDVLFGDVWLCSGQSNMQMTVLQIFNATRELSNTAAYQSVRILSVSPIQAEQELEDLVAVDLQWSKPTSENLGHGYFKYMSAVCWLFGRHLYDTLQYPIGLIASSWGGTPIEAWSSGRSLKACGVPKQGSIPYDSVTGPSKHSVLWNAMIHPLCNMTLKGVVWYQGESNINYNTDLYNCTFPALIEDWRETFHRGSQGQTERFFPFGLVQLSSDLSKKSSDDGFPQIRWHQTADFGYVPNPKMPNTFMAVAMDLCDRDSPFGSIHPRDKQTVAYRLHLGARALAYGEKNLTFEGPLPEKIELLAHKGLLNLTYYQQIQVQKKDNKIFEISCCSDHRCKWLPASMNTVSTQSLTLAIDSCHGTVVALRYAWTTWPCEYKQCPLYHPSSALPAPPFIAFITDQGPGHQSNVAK
# TCR-CD3 inh – human TCR-CD3 binding inhibition; inhibition, % at 9.4 µM; hit rate 0.37% among 360,000; AID 651800; TAMRA-labeled TCR probe fluorescence, biochemical; in the data active = inhibition above about 19%;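 also: recombinant mutant TCR 2C K166C tagged with TAMRA read by polarization; 0% = receptor in buffer alone and 100% = receptor with positive control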
# HTRA1 inh – blocks human HTRA1 serine peptidase; Q92743; recombinant HTRA1, FP-rhodamine activity-based probe, fluorescence polarization; inhibition, % at 5.96 µM; hit rate 0.5% among 340,000; in the data active = inhibition above about 36%;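 also: 0% = enzyme with DMSO and 100% = wells lacking enzyme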
# ABHD4 inh – inhibits mouse alpha/beta hydrolase domain 4; Q8VD66; purified mABHD4, FP-Rh probe fluorescence polarization; inhibition, % at 8.92 µM; hit rate 0.54% among 370,000;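 active = inhibition exceeding the mean over every tested compound plus 3 SD, cut at about 30% in these data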;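 also: 0% = plate median of compound wells and 100% = S159A mutant with DMSO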
#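 Test system: mouse ABHD4 enzyme, wild type. Reagent: FP-Rh fluorescent activity-based probe, added after compound pre-incubation. Timing: pre-incubation 45 min, probe exposure 60 min, at 25 °C. Technique: FP readout, ex 525 nm / em 598 nm. Benchmarks: high control S159A mutant with DMSO, low control median of compound wells.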
# ARNT-TACC3 inh – ARNT/TACC3 interaction disruption; Q9Y6A5; AlphaScreen His-ARNT PAS-B/GST-TACC3 binding, luminescence; TACC3 fragment carries E629A point mutation; inhibition, % at 9.99 µM; hit rate 0.66% among 390,000; AID 623870;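 active = mean inhibition of replicates at least 50% and at least half of replicates each reaching 50%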;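 also: 0% = complete ARNT plus TACC3 wells and 100% = ARNT alone without TACC3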
# mABHD4 conf – confirmation of mouse ABHD4 inhibitors; shares compounds with ABHD4 inh; hit rate 55% among 1,800; purified mABHD4, FP-Rh probe fluorescence polarization; inhibition, % at 8.92 µM;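 active = mean inhibition across replicates above the hit cutoff set in the primary screen, cut at about 30% in these data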;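 also: 0% = wild-type ABHD4 with DMSO and 100% = catalytically dead S159A mutant with DMSO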
# * marks the source's active call; other numbers are inactive results; / = no result given; + = active, no number.
SMILES,SIAE inh,TCR-CD3 inh,HTRA1 inh,ABHD4 inh,ARNT-TACC3 inh,mABHD4 conf
COc1ccc(N2C(=O)CC(Nc3ccc(N4CCOCC4)cc3)C2=O)c(OC)c1 (configuration not stated),30*,10,22,49*,14,14
COC(=O)c1ccc(C(=O)Nc2nnc(-c3cccnc3)o2)cc1,10,2,/,3,/,/
CCC(C)Sc1cc(-c2nc3cc(C)ccn3c2NC2CCCCC2)ccc1OC (configuration not stated),0,-1,0,31*,-2,67*
Cc1c(CCO)c(=O)[nH]n1S(=O)(=O)c1ccccc1,5,-5,-6,-3,/,/
O=C(C[C@H]1CC[C@H]2[C@@H](COC[C@H](O)CN2C(=O)Nc2ccc(F)cc2)O1)NC1Cc2ccccc2C1,/,/,/,/,4,/
CCN(Cc1ccccc1)c1ccc(/C=N/N=C(N)N)cc1,6,0,23,46*,25,62*
CC(=O)Nc1ccc2[nH]c3ccccc3c2c1,0,5,-2,-3,0,/
CCC(=O)Nc1ccc2c(c1)C(=O)N(C)C[C@@H](OC)[C@H](C)CN(Cc1cccc(F)c1)[C@H](C)CO2,/,/,/,/,-4,/
CCCCNc1c(-c2ccc(-c3ccc(C(C)=O)cc3)c(OC)c2)nc2cc(C)ccn12,8,6,-7,46*,0,56*
O=C(/C=C/c1ccco1)c1cccnc1,15,18,3,36*,-4,-3
CCOC(=O)C1Nc2ccccc2C2C(O)C(O)CC12 (configuration not stated),5,1,22,51*,34,11
CCOc1cc([N+](=O)[O-])cc(/C=C2/NC(=O)N(Cc3ccccc3F)C2=O)c1O,-6,-3,27,31*,11,54*
O=C(C=Cc1ccco1)c1ccc([N+](=O)[O-])cc1,10,5,2,37*,/,5
O=C(O)/C=C/c1cccc(NC(=O)Nc2ccc([N+](=O)[O-])cc2)c1,0,0,-9,30*,5,22
NC(Cc1ccc(Cl)cc1)c1csc(Nc2ccc(C(F)(F)F)cn2)n1 (configuration not stated),-2,6,/,32*,/,30*
O=[N+]([O-])c1cc(/C=N/NC(=S)Nc2ccccc2Cl)ccc1Cl,-13,-3,-12,-3,-2,/
CCOC(=O)N1CCN(Cc2ccc(O)c3ncccc23)CC1,3,-2,/,13,/,/
O=C(CNS(=O)(=O)c1ccc([N+](=O)[O-])cc1)N/N=C\c1ccc(O)cc1,-7,2,-1,-2,4,/
c1ccc(CNc2c(-c3cccc(SC4CCCCC4)c3)nc3ccccn23)cc1,5,7,-12,16,-4,/
CN(C)CC#Cc1ccc([C@@H]2[C@@H](CO)N3CCCCN(C(=O)C4CCC4)C[C@H]23)cc1,/,/,/,/,-9,/
Cc1ccc(C(=O)OC(C)C(=O)Nc2ccc(S(N)(=O)=O)cc2)cc1S(=O)(=O)N1CCOCC1 (configuration not stated),1,7,2,0,13,/
O=C(O)COc1ccc(/C=N/NC(=O)COc2nsnc2N2CCOCC2)cc1,-3,-1,-7,8,-8,/
Oc1ccc(/C=N/Nc2nccnc2Cl)c(O)c1,-8,-4,-2,43*,-3,45*
O=C(NCc1ccc(F)cc1)[C@@H]1[C@@H](CO)[C@@H]2Cn3c(cccc3=O)[C@H]1N2CC1CC1,/,/,/,/,-3,/
CCCCNc1c(-c2ccc(SC3CCCCC3)cc2)nc2ccccn12,17,0,-17,44*,-8,14
SMILES,SIAE inh,TCR-CD3 inh,HTRA1 inh,ABHD4 inh,ARNT-TACC3 inh,mABHD4 conf
COc1ccc(OC)c(-c2nnc3n2N=C(c2ccc(OC(F)F)c(OCC4CC4)c2)CS3)c1,-20,-4,-122,-20,-4,/
CCOC(=O)/C(=N\Nc1ccccc1)P(=O)(c1ccccc1)c1ccccc1,5,-3,5,30*,11,23
COCCN(C[C@H]1[C@H](c2ccccc2)[C@H](CO)N1C(C)=O)C(=O)c1cccnc1,/,/,/,/,-7,/
Cc1ccc(S(=O)(=O)NCC[C@H]2CC[C@H](NC(=O)Nc3cccc(F)c3)[C@@H](CO)O2)cc1,/,/,/,/,0,/
CC(=O)N1CN(CCCn2ccnc2)Cc2c1sc1c2CCCC1,-5,-6,-1,-6,18,/
Cc1cc(N/N=C/c2cccc(F)c2)nc(NCc2ccccc2)n1,-4,10,-25,39*,2,39*
CO[C@H](CN(C)C(=O)C1CCOCC1)[C@@H](C)CN(C(=O)Nc1ccc(F)cc1)[C@H](C)CO,/,/,/,/,4,/
CCc1ccc(Nc2ccc(C(=O)O)cc2[N+](=O)[O-])cc1,2,7,0,55*,-11,69*
C/C=C/COC(=O)c1[nH]c2c(c1C)C(=O)CC(c1ccco1)C2 (configuration not stated),3,-2,-10,32*,-1,-14
CCOC(=O)c1c(C)[nH]c(C(=O)N/N=C\c2ccccc2O)c1C,15,1,-4,-6,2,/
Cc1ccc(C(=O)COC(=O)C2CC3CCCC(C2)C3=O)cc1[N+](=O)[O-] (configuration not stated),-1,-2,-7,42*,1,3
Cc1ccc2oc(C(=O)Nc3ccc(S(=O)(=O)Nc4onc(C)c4C)cc3)c(C)c2c1,-10,2,3,5,-1,/
CC1=NN(Cc2ccccc2)C(=O)C1C(c1ccncc1)C(C#N)C#N (configuration not stated),10,3,1,4,20,/
O=C(NCCc1ccccc1)c1ccc2c(=O)[nH]c3c(C(=O)NCC4CCCO4)sc(=S)n3c2c1 (configuration not stated),-17,7,10,50*,22,36*
Cc1n[nH]c(=S)n(NC(=O)/C=C/C(=O)Nn2c(=S)[nH]nc(C)c2=O)c1=O,-5,18,17,38*,66*,9
CCCCNc1c(-c2ccc(SC(C)CC)cc2)nc2ccccn12 (configuration not stated),11,4,-1,40*,0,69*
O=C(CNC(=O)c1cccc(Br)c1)N/N=C/c1cccs1,0,-4,-4,-3,30,/
COc1cccc(/C=N/NC(=O)C(=O)NCc2ccco2)c1OC,0,-2,3,-6,-4,/
COc1cc(Nc2ccc(C(=O)O)cc2[N+](=O)[O-])cc(OC)c1,-6,-4,-6,36*,/,57*
CCCC(=O)Nc1nc(C)c(-c2csc(Nc3cc(OC)ccc3OC)n2)s1,3,0,30,32*,10,58*
CCC(=O)NC(c1cccs1)c1cc([N+](=O)[O-])c2cccnc2c1OC (configuration not stated),2,1,/,10,/,/
O=C(NN=Cc1ccc(O)cc1O)c1ccccc1NS(=O)(=O)c1cccs1,9,18,20,33*,47*,36*
